Our source for the IC50 and inhibition values is ChEMBL document CHEMBL3792345, “Isoquinoline-1,3-diones as Selective Inhibitors of Tyrosyl DNA Phosphodiesterase II (TDP2)” (J Med Chem, 2016).

Test [1] concerns the target T1, Tyrosyl-DNA phosphodiesterase 2 (Homo sapiens, UniProt O95551).
T1 sequence (O95551 whole entry): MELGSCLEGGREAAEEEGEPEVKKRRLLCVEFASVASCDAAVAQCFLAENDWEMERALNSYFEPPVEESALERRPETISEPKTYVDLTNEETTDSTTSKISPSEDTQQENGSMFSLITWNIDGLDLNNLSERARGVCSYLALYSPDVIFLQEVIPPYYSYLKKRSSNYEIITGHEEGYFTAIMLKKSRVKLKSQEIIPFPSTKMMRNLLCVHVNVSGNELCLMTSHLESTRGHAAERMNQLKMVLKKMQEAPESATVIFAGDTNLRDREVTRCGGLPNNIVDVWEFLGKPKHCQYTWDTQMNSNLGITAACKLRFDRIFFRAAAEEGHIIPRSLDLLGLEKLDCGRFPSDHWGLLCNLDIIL
Put plainly: Inhibition of recombinant human TDP2 using 18-mer single stranded oligonucleotide DNA as substrate incubated for 15 mins by PAGE assay. The gist of the method: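 1 nM TY18 substrate (α³²P-cordycepin-3′-labelled 18-mer ssDNA) with 25 pM recombinant human TDP2, 15 min at room temperature in LMP2 buffer (pH 7.5, 5 mM MgCl₂). Dose–response at 1.4, 4.1, 12.3, 37, 111 μM, resolved on gels. IC50 is mean ± SD of at least three independent experiments.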

For test [2], the target named is Tyrosyl-DNA phosphodiesterase 1 (Homo sapiens, UniProt Q9NUW8). Put plainly: Inhibition of recombinant TDP1 (unknown origin) using 5'-[32P]-labeled single stranded oligonucleotide DNA containing 3'-phophotyrosine (N14Y) as substrate at 111 uM incubated for 15 mins by PAGE assay.
Sequence of Tyrosyl-DNA phosphodiesterase 1 (Q9NUW8 whole entry): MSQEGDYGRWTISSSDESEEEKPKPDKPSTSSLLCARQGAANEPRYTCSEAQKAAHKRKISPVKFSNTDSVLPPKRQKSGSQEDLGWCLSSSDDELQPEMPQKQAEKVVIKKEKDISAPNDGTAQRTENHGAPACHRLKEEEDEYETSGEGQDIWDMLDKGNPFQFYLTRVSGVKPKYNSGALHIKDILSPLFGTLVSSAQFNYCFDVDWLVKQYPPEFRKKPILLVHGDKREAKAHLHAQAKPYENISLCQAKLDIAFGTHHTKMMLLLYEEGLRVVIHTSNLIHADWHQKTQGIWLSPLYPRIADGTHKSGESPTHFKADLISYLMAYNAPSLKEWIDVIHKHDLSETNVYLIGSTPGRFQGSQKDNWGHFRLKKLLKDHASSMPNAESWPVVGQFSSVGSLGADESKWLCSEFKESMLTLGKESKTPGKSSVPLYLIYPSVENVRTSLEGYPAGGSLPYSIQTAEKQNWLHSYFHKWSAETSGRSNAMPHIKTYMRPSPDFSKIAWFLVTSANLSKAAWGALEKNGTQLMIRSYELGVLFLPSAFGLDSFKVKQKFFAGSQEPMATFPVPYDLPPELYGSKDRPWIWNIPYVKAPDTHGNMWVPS
Test [3] concerns the target T1, Tyrosyl-DNA phosphodiesterase 2. Put plainly: Inhibition of human TDP2 expressed in DT40 cells (TDP2-knockout) using 18-mer single stranded oligonucleotide DNA as substrate incubated for 15 mins by PAGE assay. Summed up: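 Extract from 1 × 10⁷ TDP2−/− DT40 cells complemented with human TDP2, prepared as the TDP1 extracts. 1 nM TY18 substrate (α³²P-cordycepin-3′-labelled 18-mer) with 5 μg/mL extract ± inhibitor, 15 min at room temperature. Products resolved on gel.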

The source made the active and inactive calls. How the calls were made is not given here.

`O=C1Cc2ccc(-c3ccco3)cc2C(=O)N1`: the IC50 – broadly, the concentration needed to halve the response being measured – in test [1] was determined as 13 µM; in test [3], 50 µM. Further, in test [2], the inhibition result was “inactive”.

With `O=C1Cc2cc(-c3ccc(F)cc3F)ccc2C(=O)N1`, the IC50 was 4.5 µM in test [1] and 5.5 µM in test [3]. Moreover, the inhibition result in test [2] was “inactive”.

For the compound `O=C1Cc2cc(Cc3ccccc3)ccc2C(=O)N1`, in test [1], the IC50 was more than 111 µM. Moreover, the inhibition result in test [2] is “inactive”.

For the compound `O=C1Cc2ccc(I)cc2C(=O)N1`, in test [1], the IC50 was 9.8 µM. Besides, the inhibition result in test [2] is “inactive”.

In the case of `O=C1Cc2cc(-c3ccc(F)c(Cl)c3)ccc2C(=O)N1`, the IC50 in test [1] is 4.1 µM; in test [3] it was 5.3 µM. Besides, the inhibition result in test [2] was “inactive”.

On to `Nc1cccc(-c2ccc3c(c2)CC(=O)NC3=O)c1`, for which the IC50 in test [1] was 42 µM; in test [3] it was 55 µM. The inhibition result in test [2] is “inactive”.

As for `O=C1Cc2ccc(-c3cccc(O)c3)cc2C(=O)N1`, the IC50 in test [1] was 15 µM. Besides, the inhibition result in test [2] was “inactive”.

Regarding `O=c1[nH]c(=O)c2ccc(-c3ccccc3)cc2[nH]1`, the IC50 in test [1] was more than 111 µM. Further, the inhibition entry in test [2] was “inactive”.

Regarding `Nc1ccc(-c2ccc3c(c2)CC(=O)NC3=O)cc1`, the IC50 in test [1] amounted to 36 µM; in test [3], 40 µM. The inhibition result in test [2] was “inactive”.

For the compound `O=C1Cc2ccc(-c3cccc(Cl)c3)cc2C(=O)N1`, the results for the IC50 in test [1] and in test [3] were 1.7 µM and 3.2 µM, respectively. Besides, the inhibition entry in test [2] was “inactive”.

Regarding `O=C1Cc2cc(-c3ccc(C(=O)O)cc3)ccc2C(=O)N1`, the IC50 in test [1] was determined as 30 µM. Moreover, the inhibition entry in test [2] is “inactive”.

Take `CCOC(=O)C1C(=O)NC(=O)c2ccc(Br)cc21` (stereo not drawn): the IC50 in test [1] was 14 µM. Also, in test [2], the inhibition entry is “inactive”.

`O=C1Cc2cc([N+](=O)[O-])ccc2C(=O)N1`: the IC50 in test [1] is 19 µM. The inhibition entry in test [2] is “inactive”.

Consider `O=C1Cc2ccccc2C(=O)N1`, for which the IC50 in test [1] is 25 µM. Besides, the inhibition entry in test [2] was “inactive”.

For the compound `O=C1Cc2cc(-c3ccc(Cl)cc3)ccc2C(=O)N1`, the IC50 is 6.4 µM in test [1] and 4.5 µM in test [3]. Moreover, the inhibition result in test [2] is “inactive”.

Regarding `Nc1c2c(nn1-c1ccc(F)cc1)CC(=O)NC2=O`, the IC50 in test [1] was more than 111 µM. In addition, in test [2], the inhibition entry was “inactive”.

Consider `O=C1Cc2cccc(-c3cccc([N+](=O)[O-])c3)c2C(=O)N1`, for which, in test [1], the IC50 was 19 µM. Also, the inhibition result in test [2] is “inactive”.

As to `O=C1Cc2cc(-c3cccnc3)ccc2C(=O)N1`, the values for the IC50 in test [1] and in test [3] were 16 µM and 23 µM, respectively. In addition, the inhibition entry in test [2] is “inactive”.

As to `NC(=O)c1cccc(-c2ccc3c(c2)CC(=O)NC3=O)c1`, in test [1], the IC50 came to 16 µM. In addition, the inhibition entry in test [2] is “inactive”.

As for `O=C1Cc2ccc(-c3ccc(Br)cc3)cc2C(=O)N1`, the IC50 in test [1] was 7.1 µM. In addition, the inhibition result in test [2] was “inactive”.

In the case of `Nc1c2c(nn1-c1ccccc1)CC(=O)NC2=O`, the IC50 in test [1] was more than 111 µM. Further, in test [2], the inhibition entry was “inactive”.

In the case of `O=C1Cc2cc(-c3ccccc3)ccc2C(=O)N1`, the results for the IC50 in test [1] and in test [3] were 23 µM and more than 111 µM, respectively. Further, the inhibition entry in test [2] was “inactive”.

With `COc1ccc(-c2ccc3c(c2)CC(=O)NC3=O)cc1F`, the IC50 came out at 3 µM in test [1] and 4.3 µM in test [3]. Further, in test [2], the inhibition result was “inactive”.

On to `O=C1Cc2cc(Br)ccc2C(=O)N1`, for which the half-maximal inhibitory concentration (IC50) in test [1] worked out at 11 µM. Also, in test [2], the inhibition result was “inactive”.

For `O=C1Cc2cc(-c3ccc(C(F)(F)F)cc3)ccc2C(=O)N1`, the results for the IC50 in test [1] and in test [3] were 3.2 µM and 2.7 µM, respectively. The inhibition result in test [2] was “inactive”.

As to `O=C1Cc2cc(-c3cnc4ccccc4c3)ccc2C(=O)N1`, the IC50 in test [1] is 9.3 µM; in test [3], more than 111 µM. In addition, the inhibition result in test [2] is “inactive”.

Consider `O=C1Cc2cc(C(F)(F)F)ccc2C(=O)N1`, for which the IC50 in test [1] worked out at 7 µM; in test [3], 3.5 µM. In addition, the inhibition entry in test [2] is “inactive”.

Take `O=C1Cc2ccc(-c3cccnc3)cc2C(=O)N1`: the IC50 in test [1] is 20 µM. Further, the inhibition result in test [2] is “inactive”.

Regarding `O=C1Cc2ccc(C(=O)c3cccc([N+](=O)[O-])c3)cc2C(=O)N1`, the IC50 in test [1] was determined as 5.4 µM. The inhibition entry in test [2] is “inactive”.

Regarding `O=C1Cc2ccc(-c3ccco3)cc2C(=O)N1O`, the IC50 in test [1] is more than 111 µM. The inhibition entry in test [2] was “inactive”.

As for `O=C1Cc2cc(-c3ccccc3C(=O)O)ccc2C(=O)N1`, the IC50 in test [1] is more than 111 µM. Also, in test [2], the inhibition entry is “inactive”.

Consider `O=C1Cc2cc(-c3cccc(-c4ccccc4)c3)ccc2C(=O)N1`, for which, in test [1], the IC50 is more than 111 µM. The inhibition result in test [2] was “inactive”.

Turning to `O=C1NC(=O)c2ccc(-c3ccco3)c3cccc1c23`, the concentration for half-maximal inhibition (IC50) in test [1] is more than 111 µM. In addition, the inhibition entry in test [2] was “inactive”.

`O=C1Cc2cc(C(=O)c3cccc([N+](=O)[O-])c3)ccc2C(=O)N1`: in test [1], the IC50 came out at 11 µM. Also, in test [2], the inhibition entry was “inactive”.

Take `CS(=O)(=O)Nc1cccc(-c2ccc3c(c2)C(=O)NC(=O)C3)c1`: in test [1], the IC50 was found to be 4.5 µM. Further, the inhibition entry in test [2] was “inactive”.

Regarding `O=C1Cc2ccc(-c3ccc(O)cc3)cc2C(=O)N1`, the concentration for half-maximal inhibition (IC50) in test [1] was 14 µM. The inhibition entry in test [2] was “inactive”.

On to `Nc1c2c(nn1-c1ccccn1)CC(=O)NC2=O`, for which the IC50 in test [1] is more than 111 µM. For the same compound, in test [2], the inhibition result is “inactive”.

Take `COc1ccc(OC)c(-c2ccc3c(c2)CC(=O)NC3=O)c1`: in test [1], the IC50 turned out to be 16 µM. In addition, the inhibition entry in test [2] was “inactive”.

Turning to `O=C1Cc2c(cccc2-c2cccc([N+](=O)[O-])c2)C(=O)N1`, the IC50 in test [1] was more than 37 µM. Besides, the inhibition result in test [2] is “inactive”.

With `Nc1cccc(-c2ccc3c(c2)C(=O)NC(=O)C3)c1`, the IC50 in test [1] was more than 111 µM. Also, the inhibition result in test [2] was “inactive”.

On to `O=C1Cc2cccc(-c3cccc(O)c3)c2C(=O)N1`, for which, in test [1], the IC50 was found to be 26 µM. For the same compound, the inhibition result in test [2] is “inactive”.

`C=CC(=O)Nc1cccc(-c2ccc3c(c2)C(=O)NC(=O)C3)c1`: the IC50 in test [1] came to 11 µM. For the same compound, the inhibition result in test [2] was “inactive”.

For `COc1cccc(OC)c1-c1ccc2c(c1)CC(=O)NC2=O`, the IC50 in test [1] was more than 37 µM. Moreover, in test [2], the inhibition result was “inactive”.

In the case of `O=C1Cc2c(Br)cccc2C(=O)N1`, in test [1], the IC50 is more than 37 µM. For the same compound, in test [2], the inhibition entry was “inactive”.

Regarding `C=CC(=O)Nc1ccc(-c2ccc3c(c2)CC(=O)NC3=O)cc1`, the IC50 in test [1] was determined as 10 µM. Also, in test [2], the inhibition result was “inactive”.

For the compound `O=C1Cc2c(cccc2-c2ccco2)C(=O)N1`, in test [1], the IC50 was more than 111 µM. Further, the inhibition result in test [2] is “inactive”.

As to `CC(=O)Nc1c2c(nn1-c1ccccc1)CC(=O)NC2=O`, the IC50 in test [1] is more than 111 µM. Besides, the inhibition entry in test [2] was “inactive”.

Regarding `O=C1NC(=O)c2ccc(Br)c3cccc1c23`, the IC50 in test [1] is more than 111 µM. The inhibition entry in test [2] was “inactive”.

Turning to `O=C1Cc2cc(C(=O)O)ccc2C(=O)N1`, in test [1], the IC50 was more than 111 µM. For the same compound, the inhibition result in test [2] was “inactive”.

For the compound `O=C1Cc2ccc(-c3cccc([N+](=O)[O-])c3)cc2C(=O)N1`, the IC50 in test [1] was determined as 11 µM. Further, the inhibition entry in test [2] was “inactive”.
